Bioassay records (PubChem BioAssay)
Only some compounds are listed: those with a hit (about 2.5% of all), similar ones and a draw of the others.
bovine MsrA act: bovine MsrA enzyme activators, primary screen, biochemical, absorbance, HTS; Methionine sulfoxide reductase A (Bos taurus); purified bovine MsrA, absorbance read-out; activation, % at 10.6 µM; 0.3% of 360,000 active; AID 602163, 2012; in the data active = activation above about 7.5%;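 note: 0% = vehicle and 100% = reference activator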
NR2E3 ag-1: inhibitors of NR2E3-RetCOR corepressor binding, primary screen, NR2E3 agonist project, biochemical, TR-FRET, GST-NR2E3, biotin-RetCOR; Photoreceptor-specific nuclear receptor (Homo sapiens), Q9Y5X4; 1536-well; inhibition of corepressor binding, % at 4.78 µM; 0.12% of 320,000 active; AID 2300, 2010;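 active = percent inhibition above the cutoff of mean plus 3 SD of all tested compounds, set per screening campaign, cut at about 20% in these data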;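 note: 0% = DMSO wells and 100% = biotin wells as full block of FRET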
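Assay system: NR2E3–RetCOR corepressor complex. Quantity: 1.35 nM GST-NR2E3. Buffer or medium: pH 7.5 Tris-based buffer. Reagent: biotinylated RetCOR corepressor at 7 nM final. Schedule: 5 h at 4 °C. Detection: TR-FRET, emission read at 617 and 671 nm. Replicates: one well per compound, singlicate testing.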
MsrA inh: bovine MsrA enzyme inhibitors, primary screen, biochemical, absorbance, HTS; 0.75% of 360,000 active; purified bovine MsrA, absorbance read-out; Methionine sulfoxide reductase A (Bos taurus); inhibition, % at 15.5 µM; AID 651718, 2012; in the data active = inhibition above about 4.5%;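 note: 0% = vehicle wells with enzyme and 100% = reference inhibitor wells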
GalR3 antagonist: GalR3 antagonists in HEK293 cells, primary screen, cell-based, fluorescence readout; Galanin receptor type 3 (Homo sapiens), O60755; HEK293 GalR3-CNG cAMP membrane potential fluorescence; galR3 body fused to GalR1 C-terminus; inhibition, % at 3 µM; 0.44% of 360,000 active;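 active = inhibition above the screen-wide average plus 3 SD, cut at about 13% in these data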;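 note: forskolin and galanin both at EC90 stimulate the cells; cAMP rise reported by CNG channel membrane potential dye signal; 0% = forskolin plus galanin with DMSO and 100% = forskolin alone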
Target sequence (O60755 1-299 limits assumed): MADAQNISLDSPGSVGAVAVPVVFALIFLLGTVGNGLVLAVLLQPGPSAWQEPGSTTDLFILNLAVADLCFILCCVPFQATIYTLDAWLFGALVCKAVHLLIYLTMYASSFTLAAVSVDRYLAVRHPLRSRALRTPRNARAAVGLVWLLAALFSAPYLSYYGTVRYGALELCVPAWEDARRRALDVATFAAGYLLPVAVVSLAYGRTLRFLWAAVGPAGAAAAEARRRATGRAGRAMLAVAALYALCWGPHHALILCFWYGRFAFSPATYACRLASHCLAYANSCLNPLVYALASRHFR
NR2E3 ag-2: NR2E3 agonists in two-hybrid cells, primary screen, cell-based, luminescence, CHO-S, Gal4-NCOR/VP16-NR2E3. Photoreceptor-specific nuclear receptor (Homo sapiens), Q9Y5X4. 0.35% of 360,000 active. AID 602229, 2012. inhibition of corepressor binding, % at 3.98 µM. luciferase;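 active = inhibition above the mean of all tested compounds plus 3 SD, cut at about 70% in these data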;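 note: 0% = DMSO with NR2E3 transfected cells and 100% = cells lacking NR2E3 construct; higher means lower luciferase signal from less NR2E3 corepressor binding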
NadD inh: inhibitors of S. aureus NadD, primary screen, biochemical, colorimetric, uHTS; purified NadD enzyme, colorimetric absorbance read-out; AID 602399, 2012; 0.78% of 360,000 active; inhibition, % at 20 µM; in the data active = inhibition above about 26%
MsrA activ conf: bovine MsrA activators, retest, confirmation, biochemical, absorbance, HTS. shares compounds with bovine MsrA act. purified bovine MsrA, absorbance read-out. activation, % at 10.6 µM. 12% of 1,000 active; in the data active = activation above about 4%;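 note: enzyme coupled to thioredoxin and thioredoxin reductase with NADPH; 0% = vehicle wells and 100% = reference activator wells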
* = called active by the depositor.

Screening Cc1ccc(OCC(=O)Nc2cc(-c3nn4c(C)nnc4s3)ccc2C)cc1 returned bovine MsrA act 9.7*, NR2E3 ag-1 1.5, MsrA inh 1.1, GalR3 antagonist -0.3, NR2E3 ag-2 -23.1, NadD inh 9.8 and MsrA activ conf -0.9.
For O=C(C[n+]1ccccc1)N/N=C/c1cc(Br)cc(Br)c1O the results were bovine MsrA act -3.4, NR2E3 ag-1 -1.5, NR2E3 ag-2 0.4 and NadD inh -10.0.
`Nc1nc2c(ncn2[C@@H]2O[C@H](C(=O)N[C@H](Cc3ccccc3)C(=O)O)[C@@H](O)[C@H]2O)c(=O)[nH]1` gave MsrA inh 0.7 and GalR3 antagonist -6.3.
`CC(C)COc1ccc(C/C(N)=N/n2cnnc2)cc1` gave bovine MsrA act 8.0*, NR2E3 ag-1 0.2, MsrA inh -1.0, GalR3 antagonist 1.1, NR2E3 ag-2 2.7, NadD inh -1.4 and MsrA activ conf -1.7.
Screening CCCCCSc1nncc(=O)[nH]1 returned bovine MsrA act -9.9, NR2E3 ag-1 0.6, MsrA inh 0.8, GalR3 antagonist -3.7, NR2E3 ag-2 -17.1 and NadD inh -0.2.
Cc1nc2cc(-c3cccc(F)c3)nn2c(C)c1CCC(=O)NC(C)c1ccc2c(c1)OCCO2 (stereo unspecified) was read as bovine MsrA act 0.6, NR2E3 ag-1 5.2, MsrA inh -0.6, GalR3 antagonist 1.4, NR2E3 ag-2 -28.4 and NadD inh 8.1.
Cc1ccc(/C=N/NC(=O)Cn2cnc3ccccc32)o1 was read as bovine MsrA act -11.1, NR2E3 ag-1 -3.1, MsrA inh -0.7, GalR3 antagonist -2.2, NR2E3 ag-2 11.9 and NadD inh 0.7.
`COC(=O)/C=C1\S/C(=N/NC(=O)c2ccccc2)NC1=O` gave bovine MsrA act 0.4, NR2E3 ag-1 2.9, MsrA inh 3.6, GalR3 antagonist 0.7, NR2E3 ag-2 9.1 and NadD inh 3.5.
`COc1ccc(CCNS(=O)(=O)c2ccc(C3CNC(=O)C3)cc2)cc1OC` (stereo unspecified) gave bovine MsrA act 9.5*, NR2E3 ag-1 0.6, MsrA inh 0.0, GalR3 antagonist -8.1, NR2E3 ag-2 -2.1, NadD inh -4.6 and MsrA activ conf -1.7.
COc1ccc(NC(=O)COC(=O)Cc2coc3cc(OC)ccc23)c(OC)c1 was read as bovine MsrA act 8.0*, MsrA inh -0.1, GalR3 antagonist -4.5, NR2E3 ag-2 -24.0, NadD inh -4.8 and MsrA activ conf -1.0.
C/C(=N\NC(=S)NCCc1ccccc1)c1ccc(Cl)cc1Cl was read as bovine MsrA act -3.1, NR2E3 ag-1 2.3, MsrA inh 0.1, GalR3 antagonist -10.4, NR2E3 ag-2 -34.1 and NadD inh -1.0.
`COC(=O)c1ccccc1S(=O)(=O)N1CCC(C(=O)NC2CCCCC2)CC1` gave bovine MsrA act 11.4*, NR2E3 ag-1 1.9, MsrA inh -0.5, GalR3 antagonist -3.1, NR2E3 ag-2 12.9, NadD inh -6.9 and MsrA activ conf -1.7.
`Cc1[nH]c(C)c2c(=O)n(Cc3ccc(Cl)cc3)ncc12` gave bovine MsrA act 14.2*, NR2E3 ag-1 -4.3, MsrA inh 0.1, GalR3 antagonist -1.2, NR2E3 ag-2 -20.1, NadD inh -2.9 and MsrA activ conf -0.6.
`CCCCN(CC)CCCNC(=O)c1cn(-c2ccc(OC)cc2)c(=O)c2ccccc12` gave bovine MsrA act -0.8, NR2E3 ag-1 -2.6, MsrA inh 0.1, GalR3 antagonist -12.6, NR2E3 ag-2 -25.4 and NadD inh -7.1.
For N#Cc1ccccc1NC(=O)CN1C(=O)NC(Cc2c[nH]c3ccccc23)C1=O (stereo unspecified) the results were bovine MsrA act 8.0*, NR2E3 ag-1 0.2, MsrA inh -1.2, GalR3 antagonist -4.6, NR2E3 ag-2 -1.8, NadD inh 3.1 and MsrA activ conf 5.4*.
Screening CC(C)c1ccc(Nc2n[nH]c(=S)s2)cc1 returned bovine MsrA act 8.6*, MsrA inh 0.8, GalR3 antagonist -4.8, NR2E3 ag-2 -125.0, NadD inh 24.5 and MsrA activ conf 0.1.
Screening O=Cc1ccc(-c2ccccc2C(=O)O)o1 returned bovine MsrA act -14.7, NR2E3 ag-1 1.1, MsrA inh 2.9, GalR3 antagonist -1.2, NR2E3 ag-2 3.6 and NadD inh 0.2.
CC(C)c1ccc(NC(=O)C2CCCN(S(=O)(=O)c3ccc4c(c3)C(C)(C)C(=O)N4C)C2)cc1 (stereo unspecified) was read as bovine MsrA act -4.1, NR2E3 ag-1 2.1, MsrA inh 0.3, GalR3 antagonist -0.1, NR2E3 ag-2 23.9 and NadD inh -6.0.
Screening CC(C)C[C@H]1COc2cc(N3CC[C@@H](O)C3)ccc2S(=O)(=O)N1 returned bovine MsrA act 9.9*, MsrA inh -0.3, GalR3 antagonist -2.5, NR2E3 ag-2 -17.7, NadD inh -0.2 and MsrA activ conf 0.4.
For Cc1cccc(N=C2NC(=O)c3cc([N+](=O)[O-])ccc32)c1 the results were bovine MsrA act 7.8*, NR2E3 ag-1 1.5, MsrA inh -0.9, GalR3 antagonist -4.2, NR2E3 ag-2 -1.8, NadD inh -1.0 and MsrA activ conf 3.5.
Screening CCOC(=O)CCCCCC(=O)Nc1ccc2c(c1)C(=O)N([C@@H](C)CO)C[C@H](C)[C@H](CN(C)S(=O)(=O)c1ccc(OC)cc1)OCCCC[C@H](C)O2 returned bovine MsrA act -2.9, MsrA inh 1.8, GalR3 antagonist -7.5, NR2E3 ag-2 7.4 and NadD inh -1.9.
Cc1csc(SCC(=O)c2c(N)n(C)c(=O)n(C)c2=O)n1 was read as bovine MsrA act 9.7*, NR2E3 ag-1 -2.0, MsrA inh -0.1, GalR3 antagonist -0.7, NR2E3 ag-2 -54.4, NadD inh -2.6 and MsrA activ conf -1.7.
Screening CCc1ccc(CN(C)Cc2nc(COc3ccccc3)no2)nc1 returned bovine MsrA act 7.9*, NR2E3 ag-1 -1.1, MsrA inh 1.2, GalR3 antagonist -3.3, NR2E3 ag-2 -5.6, NadD inh -7.2 and MsrA activ conf -1.0.
